Test results reported in ChEMBL document CHEMBL3627681, “Synthesis and biological evaluation of 1,3-diaryl pyrazole derivatives as potential antibacterial and anti-inflammatory agents” (2015).
Values after ≈ are worked out from the molar mass of the structure shown.

Legend:
Streptococcus mutans = test: Antibacterial activity against Streptococcus mutans 3065 after 24 hrs by two-fold serial dilution method; assay type: functional; conditions: Streptococcus mutans, 3065, 24 h
Summary of the method: (§1)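 Broth microdilution in Mueller-Hinton broth over final concentrations of 64–0.5. Bacteria were grown to mid-log phase and diluted 1000-fold, then inoculated at 10⁵ CFU/mL. Compounds were dissolved in DMSO, with final DMSO at most 0.05%. Plates were incubated 24 h at 37 °C and growth read as absorbance at 650 nm. MIC is the concentration giving complete growth inhibition. Three independent runs.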

Escherichia coli [1] = test: Antibacterial activity against Escherichia coli CCARM 1356 after 24 hrs by two-fold serial dilution method; assay type: functional; conditions: CCARM 1356, 24 h; summary of the method: as §1
Staphylococcus aureus [2] = test: Antibacterial activity against methicillin-resistant Staphylococcus aureus CCARM 3167 after 24 hrs by two-fold serial dilution method; assay type: functional; conditions: CCARM 3167, 24 h
Summary of the method: (§2)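 Broth microdilution in Mueller-Hinton broth. Bacteria grown to mid-log phase, diluted 1000-fold, and inoculated at 10⁵ CFU/mL. Test compounds in DMSO, final DMSO not above 0.05%, final concentrations 64-0.5 µg/mL. Incubation 24 h at 37 °C, growth read as absorbance at 650 nm. MIC taken as the lowest concentration giving complete growth inhibition. Run three times.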

Staphylococcus aureus [3] = test: Antibacterial activity against Staphylococcus aureus RN4220 after 24 hrs by two-fold serial dilution method; assay type: functional; conditions: RN4220, 24 h; summary of the method: as §2
Pseudomonas aeruginosa [4] = test: Antibacterial activity against Pseudomonas aeruginosa 2004 after 24 hrs by two-fold serial dilution method; assay type: functional; conditions: Pseudomonas aeruginosa, 2004, 24 h; summary of the method: as §1
Staphylococcus aureus [5] = test: Antibacterial activity against quinolone-resistant Staphylococcus aureus CCARM 3505 after 24 hrs by two-fold serial dilution method; assay type: functional; conditions: CCARM 3505, 24 h; summary of the method: as §2
Staphylococcus aureus [6] = test: Antibacterial activity against methicillin-resistant Staphylococcus aureus CCARM 3506 after 24 hrs by two-fold serial dilution method; assay type: functional; conditions: CCARM 3506, 24 h; summary of the method: as §2
Candida albicans = test: Antifungal activity against Candida albicans 7535 by two-fold serial dilution method; assay type: functional
Escherichia coli [7] = test: Antibacterial activity against Escherichia coli KCTC 1924 after 24 hrs by two-fold serial dilution method; assay type: functional; conditions: KCTC 1924, 24 h; summary of the method: as §1
Pseudomonas aeruginosa [8] = test: Antibacterial activity against Pseudomonas aeruginosa 2742 after 24 hrs by two-fold serial dilution method; assay type: functional; conditions: Pseudomonas aeruginosa, 2742, 24 h; summary of the method: as §1
Staphylococcus aureus [9] = test: Antibacterial activity against Staphylococcus aureus 503 after 24 hrs by two-fold serial dilution method; assay type: functional; conditions: Staphylococcus aureus, 503, 24 h; summary of the method: as §2
Salmonella typhimurium = test: Antibacterial activity against Salmonella typhimurium 2421 after 24 hrs by two-fold serial dilution method; assay type: functional, Salmonella enterica subsp. enterica serovar Typhimurium; conditions: Salmonella enterica, 2421, 24 h; summary of the method: as §1
Staphylococcus aureus [10] = test: Antibacterial activity against quinolone-resistant Staphylococcus aureus CCARM 3519 after 24 hrs by two-fold serial dilution method; assay type: functional; conditions: CCARM 3519, 24 h; summary of the method: as §2
Staphylococcus aureus [11] = test: Antibacterial activity against Staphylococcus aureus 209 after 24 hrs by two-fold serial dilution method; assay type: functional; conditions: Staphylococcus aureus, 209, 24 h; summary of the method: as §2
Mus musculus = test: Antiinflammatory activity in mouse assessed as inhibition of xylene-induced ear edema at 50 mg/kg, ip administered 30 mins before xylene challenge relative to control; assay type: functional
Summary of the method: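 Mice received compound freshly dissolved in DMSO, 50 mg/kg ip at 0.05 mL/20 g body weight; vehicle controls got DMSO alone. After 30 min, 20 µL xylene was applied to the right ear. After a further 30 min, 7 mm plugs were cut from treated and untreated ears and edema taken as their weight difference. Result is % edema reduction versus vehicle controls.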

Escherichia coli [12] = test: Ratio of moxifloxacin MIC to compound MIC for Escherichia coli CCARM 1356 after 24 hrs by two-fold serial dilution method; assay type: functional

Row | SMILES | MIC (Streptococcus mutans) [µg/mL] | MIC (Escherichia coli [1]) [µg/mL] | MIC (Staphylococcus aureus [2]) [µg/mL] | MIC (Staphylococcus aureus [3]) [µg/mL] | MIC (Pseudomonas aeruginosa [4]) [µg/mL] | MIC (Staphylococcus aureus [5]) [µg/mL] | MIC (Staphylococcus aureus [6]) [µg/mL] | MIC (Candida albicans) [µg/mL] | MIC (Escherichia coli [7]) [µg/mL] | MIC (Pseudomonas aeruginosa [8]) [µg/mL] | MIC (Staphylococcus aureus [9]) [µg/mL] | MIC (Salmonella typhimurium) [µg/mL] | MIC (Staphylococcus aureus [10]) [µg/mL] | MIC (Staphylococcus aureus [11]) [µg/mL] | inhibition in vivo at 50 mg/kg (Mus musculus) [%] | Ratio (Escherichia coli [12])
1 | COc1c(N2CCNC(C)C2)c(F)cc2c(=O)c(C(=O)O)cn(C3CC3)c12 (centres undefined) [GATIFLOXACIN] | 0.5 (≈ 1.33 µM) | 16 (≈ 42.6 µM) | 2 (≈ 5.33 µM) | 0.25 (≈ 0.666 µM) | 1 (≈ 2.66 µM) | 8 (≈ 21.3 µM) | 2 (≈ 5.33 µM) | 0.5 (≈ 1.33 µM) | 2 (≈ 5.33 µM) | 1 (≈ 2.66 µM) | 2 (≈ 5.33 µM) | 0.5 (≈ 1.33 µM) | 4 (≈ 10.7 µM) | 2 (≈ 5.33 µM) |  | 
2 | Cc1ccc(-c2nn(-c3ccc([N+](=O)[O-])cc3[N+](=O)[O-])cc2/C=N/NC(=O)c2ccco2)cc1 | > 64 | > 64 | > 64 | > 64 | > 64 | > 64 | > 64 | > 64 | > 64 | > 64 | > 64 | > 64 | > 64 | > 64 | 36 | 
3 | N=C(N)N/N=C/c1cn(-c2ccccc2)nc1-c1ccc(Br)cc1 | > 64 | > 64 | 8 (≈ 20.9 µM) | 4 (≈ 10.4 µM) | > 64 | 16 (≈ 41.7 µM) | 4 (≈ 10.4 µM) | 4 (≈ 10.4 µM) | 8 (≈ 20.9 µM) | > 64 | 4 (≈ 10.4 µM) | > 64 | 16 (≈ 41.7 µM) | 8 (≈ 20.9 µM) | 42.8 | 
4 | O=C(N/N=C/c1cn(-c2ccc([N+](=O)[O-])cc2[N+](=O)[O-])nc1-c1ccccc1Br)c1ccco1 | > 64 | > 64 | > 64 | > 64 | > 64 | > 64 | > 64 | > 64 | > 64 | > 64 | > 64 | > 64 | > 64 | > 64 | 17.5 | 
5 | O=C(N/N=C/c1cn(-c2ccc([N+](=O)[O-])cc2[N+](=O)[O-])nc1-c1ccccc1F)c1ccco1 | > 64 | > 64 | > 64 | > 64 | > 64 | > 64 | > 64 | > 64 | > 64 | > 64 | > 64 | > 64 | > 64 | > 64 | 28 | 
6 | Cc1cccc(-c2nn(-c3ccc([N+](=O)[O-])cc3[N+](=O)[O-])cc2/C=N/NC(=N)N)c1 | 4 (≈ 9.79 µM) | 8 (≈ 19.6 µM) | 2 (≈ 4.9 µM) | 2 (≈ 4.9 µM) | > 64 | 2 (≈ 4.9 µM) | 2 (≈ 4.9 µM) | 2 (≈ 4.9 µM) | 2 (≈ 4.9 µM) | > 64 | 2 (≈ 4.9 µM) | 8 (≈ 19.6 µM) | 4 (≈ 9.79 µM) | 2 (≈ 4.9 µM) | 76.9 | 16
7 | N=C(N)N/N=C/c1cn(-c2ccc([N+](=O)[O-])cc2[N+](=O)[O-])nc1-c1ccccc1[N+](=O)[O-] | 32 (≈ 72.8 µM) | 32 (≈ 72.8 µM) | 16 (≈ 36.4 µM) | 16 (≈ 36.4 µM) | > 64 | 16 (≈ 36.4 µM) | 8 (≈ 18.2 µM) | 8 (≈ 18.2 µM) | 16 (≈ 36.4 µM) | > 64 | 16 (≈ 36.4 µM) | 32 (≈ 72.8 µM) | 32 (≈ 72.8 µM) | 32 (≈ 72.8 µM) | 58.3 | 
8 | O=C(N/N=C/c1cn(-c2ccc([N+](=O)[O-])cc2[N+](=O)[O-])nc1-c1cccc(Cl)c1)c1ccco1 | > 64 | > 64 | > 64 | > 64 | > 64 | > 64 | > 64 | > 64 | > 64 | > 64 | > 64 | > 64 | > 64 | > 64 | 26.2 | 
9 | CCn1cc(C(=O)O)c(=O)c2cc(F)c(N3CCNCC3)cc21 [NORFLOXACIN] |  |  | 8 (≈ 25.1 µM) |  |  | > 64 | 4 (≈ 12.5 µM) |  |  |  |  |  | > 64 |  |  | 
10 | N=C(N)N/N=C/c1cn(-c2ccc([N+](=O)[O-])cc2[N+](=O)[O-])nc1-c1ccccc1Br | 16 (≈ 33.8 µM) | 16 (≈ 33.8 µM) | 4 (≈ 8.45 µM) | 4 (≈ 8.45 µM) | > 64 | 4 (≈ 8.45 µM) | 4 (≈ 8.45 µM) | 2 (≈ 4.23 µM) | 4 (≈ 8.45 µM) | > 64 | 4 (≈ 8.45 µM) | 16 (≈ 33.8 µM) | 8 (≈ 16.9 µM) | 8 (≈ 16.9 µM) | 78.1 | 
11 | COc1c(N2C[C@@H]3CCCN[C@@H]3C2)c(F)cc2c(=O)c(C(=O)O)cn(C3CC3)c12 [MOXIFLOXACIN] | 0.25 (≈ 0.623 µM) | 128 (≈ 319 µM) |  | 0.25 (≈ 0.623 µM) | 2 (≈ 4.98 µM) |  |  | 0.5 (≈ 1.25 µM) |  |  | 2 (≈ 4.98 µM) | 0.5 (≈ 1.25 µM) | 4 (≈ 9.96 µM) |  |  | 
12 | CCC(C)n1ncn(-c2ccc(N3CCN(c4ccc(OCC5COC(Cn6cncn6)(c6ccc(Cl)cc6Cl)O5)cc4)CC3)cc2)c1=O (centres undefined) [ITRACONAZOLE] |  |  |  |  |  |  |  | 0.06 (≈ 0.085 µM) |  |  |  |  |  |  |  | 
13 | OC(Cn1cncn1)(Cn1cncn1)c1ccc(F)cc1F [FLUCONAZOLE] |  |  |  |  |  |  |  | 1 (≈ 3.27 µM) |  |  |  |  |  |  |  | 
14 | CC(C)Cc1ccc(C(C)C(=O)O)cc1 (centres undefined) [IBUPROFEN] |  |  |  |  |  |  |  |  |  |  |  |  |  |  | 29.6 | 
15 | Cc1onc(-c2ccccc2)c1C(=O)N[C@@H]1C(=O)N2[C@@H]1SC(C)(C)[C@@H]2C(=O)O [OXACILLIN] |  |  | > 64 |  |  | 1 (≈ 2.49 µM) | > 64 |  |  |  |  |  | 1 (≈ 2.49 µM) |  |  | 
16 | N=C(N)N/N=C/c1cn(-c2ccc([N+](=O)[O-])cc2[N+](=O)[O-])nc1-c1ccccc1F | 16 (≈ 38.8 µM) | 16 (≈ 38.8 µM) | 8 (≈ 19.4 µM) | 8 (≈ 19.4 µM) | > 64 | 8 (≈ 19.4 µM) | 4 (≈ 9.7 µM) | 4 (≈ 9.7 µM) | 8 (≈ 19.4 µM) | > 64 | 8 (≈ 19.4 µM) | 16 (≈ 38.8 µM) | 8 (≈ 19.4 µM) | 8 (≈ 19.4 µM) | 87.2 | 
17 | N=C(N)N/N=C/c1cn(-c2ccc([N+](=O)[O-])cc2[N+](=O)[O-])nc1-c1ccccc1Cl | 16 (≈ 37.3 µM) | 16 (≈ 37.3 µM) | 4 (≈ 9.33 µM) | 4 (≈ 9.33 µM) | > 64 | 4 (≈ 9.33 µM) | 4 (≈ 9.33 µM) | 2 (≈ 4.66 µM) | 4 (≈ 9.33 µM) | > 64 | 4 (≈ 9.33 µM) | 8 (≈ 18.7 µM) | 8 (≈ 18.7 µM) | 8 (≈ 18.7 µM) | 84.6 | 
18 | N=C(N)N/N=C/c1cn(-c2ccc([N+](=O)[O-])cc2[N+](=O)[O-])nc1-c1ccccc1 | 16 (≈ 40.6 µM) | 16 (≈ 40.6 µM) | 8 (≈ 20.3 µM) | 8 (≈ 20.3 µM) | > 64 | 8 (≈ 20.3 µM) | 8 (≈ 20.3 µM) | 4 (≈ 10.1 µM) | 8 (≈ 20.3 µM) | > 64 | 8 (≈ 20.3 µM) | 16 (≈ 40.6 µM) | 8 (≈ 20.3 µM) | 8 (≈ 20.3 µM) | 86.9 | 
19 | N=C(N)N/N=C/c1cn(-c2ccccc2)nc1-c1ccc(Cl)cc1 | > 64 | > 64 | > 64 | 16 (≈ 47.2 µM) | > 64 | > 64 | > 64 | > 64 | > 64 | > 64 | > 64 | > 64 | > 64 | > 64 | 46 | 
20 | N=C(N)N/N=C/c1cn(-c2ccccc2)nc1-c1ccc(F)cc1 | > 64 | > 64 | 8 (≈ 24.8 µM) | 8 (≈ 24.8 µM) | > 64 | 16 (≈ 49.6 µM) | 8 (≈ 24.8 µM) | 8 (≈ 24.8 µM) | 8 (≈ 24.8 µM) | > 64 | 16 (≈ 49.6 µM) | > 64 | 16 (≈ 49.6 µM) | 8 (≈ 24.8 µM) | 61.4 | 
21 | O=C(N/N=C/c1cn(-c2ccc([N+](=O)[O-])cc2[N+](=O)[O-])nc1-c1cccc(Br)c1)c1ccco1 | > 64 | > 64 | > 64 | > 64 | > 64 | > 64 | > 64 | > 64 | > 64 | > 64 | > 64 | > 64 | > 64 | > 64 | 25.3 | 
